Assay results published in PubChem BioAssay.
Activity calls are given as the source filed them.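 The calls were made as follows, unless noted: active = inhibition of the reporter signal at or above 50%; inactive = inhibition below 50%.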

Columns and labels:
[1] = inhibitors of TNFa-induced NFkB p65 translocation, primary screen, imaging, HUVEC, MLSMR starter and 10KST1 sets (AID 438;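 active = inhibition above 20% together with a positive visual image hit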;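 also: compound added about 3h40 before a 20 min TNFalpha stimulation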;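 as to inhibition: signal is the nuclear over cytoplasmic p65 intensity ratio per well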); settings: HUVEC TNFa-induced p65 nuclear translocation; cell count: measured here: nuclei count (cytotoxicity indicator), at 2.08 µM; inhibition: at 2 µM, stronger effect = higher value, 0% TNFa-plus-vehicle, 100% no-TNFa wells
[2] = reduction of polyQ htt aggregates in cells – imaging, exon1htt(103Q)mCFP cells, high-content imaging, primary screen (AID 483;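 active = visual image review flags a hit and inhibition of aggregation exceeds 20%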;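 also: compound exposure lasted 3 days before fixation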;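 as to nuclei count: percent of the per-plate median nuclei count of sample wells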); settings: exon1htt(103Q)mCFP cell line, aggregate imaging, at 2 µM; inhibition of aggregation: stronger effect = higher value; nuclei count: measured here: cell count, toxicity
[3] = endothelial E-selectin expression blockers – imaging, HUVEC, immunofluorescence, MLSMR starter and 10KST1 sets, primary screen (AID 487;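 active = visually confirmed hit in the image check and inhibition above 20%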;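 as to inhibition: signal is fraction of cell area covered by stained E-selectin grains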;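 as to nuclei count: 100% = median nuclei count of all wells on the same plate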); settings: HUVEC TNFalpha-induced E-selectin immunofluorescence imaging, at 2 µM; inhibition: stronger effect = higher value; nuclei count: measured here: cell number, toxicity
[4] = biological target: Voltage-gated potassium channel subunit beta-2 (Rattus norvegicus) (UniProt P62483); test: inhibitors of rat Kvbeta2 reductase activity – biochemical, NADPH fluorescence, primary screen (AID 622;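 active = fluorescence slope higher than the sample average by over 3 SD, cut at about -0.22 in these data, passing the limit was not always enough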;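 also: slope of raw intensity against log time taken from 70 to 1610 s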); settings: recombinant KvBeta, 4-cyanobenzaldehyde reduction, at 10 µM, stronger effect = higher value
[5] = biological target: Voltage-gated potassium channel subunit beta-2 (Rattus norvegicus) (UniProt P62483); test: enhancers of rat Kvbeta2 NADPH turnover – biochemical, NADPH fluorescence, primary screen (AID 623;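 active = NADPH fluorescence slope more negative than the mean of all samples by about 3 SD, 99.7% confidence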;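 also: fluorescence intensity change per second fitted from 20 to 320 s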); settings: Recombinant KvBeta, NADPH fluorescence decrease slope, 10 min; at 10 µM; stronger effect = lower value
[6] = biological target: Muscarinic acetylcholine receptor M4 (Homo sapiens) (UniProt P08173); test: M4-linked GIRK flux change, two-sided – cell-based, HEK293 M4/GIRK, thallium flux, BTC-AM, M4 allosteric agonist project, primary screen (AID 625;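 active = fluorescence slope after compound addition differing from the mean of all tested samples at 99.7% confidence, mostly higher but some lower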;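 also: thallium influx through GIRK channels coupled to M4 in HEK293 cells with BTC-AM dye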); settings: at 10 µM, actives lie on both sides
How it was run: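 assay system = HEK293 cells with M4 receptor and GIRK channels | medium = pH 7.3 thallium assay buffer | doses = 10 µM final, single point | timing = cells overnight at 37 °C, BTC-AM loading 1 h, reads 2 min total | signal = BTC-AM fluorescence, 1 Hz kinetic reads | read-out = post-addition slope, 15–24 s, of baseline-normalized fluorescence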

[7] = blockers of RIG-like receptor reporter activation – cell-based, Sendai virus stimulus, luciferase, 10K MLSCN set, TLR/RLR signaling modifier project, primary screen (AID 602276;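 active = inhibition at or above 50% at 10 µM; inactive = inhibition below 50%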;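 also: firefly luciferase from ISG56 promoter only with Renilla not read in this screen; 0% = Sendai virus plus DMSO and 100% = medium plus DMSO without virus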); settings: HEK293 RL24 IRF3 luciferase reporter, at 10 µM, stronger effect = higher value
[8] = TLR3 IRF3 reporter activation blockers – cell-based, poly I:C stimulus, luciferase, 10K MLSCN set, primary screen (AID 602277); settings: HEK293-TLR3 RL24 IRF3 luciferase reporter, at 10 µM, stronger effect = higher value

Chain of Muscarinic acetylcholine receptor M4 (Homo sapiens) (P08173 whole entry, looked up): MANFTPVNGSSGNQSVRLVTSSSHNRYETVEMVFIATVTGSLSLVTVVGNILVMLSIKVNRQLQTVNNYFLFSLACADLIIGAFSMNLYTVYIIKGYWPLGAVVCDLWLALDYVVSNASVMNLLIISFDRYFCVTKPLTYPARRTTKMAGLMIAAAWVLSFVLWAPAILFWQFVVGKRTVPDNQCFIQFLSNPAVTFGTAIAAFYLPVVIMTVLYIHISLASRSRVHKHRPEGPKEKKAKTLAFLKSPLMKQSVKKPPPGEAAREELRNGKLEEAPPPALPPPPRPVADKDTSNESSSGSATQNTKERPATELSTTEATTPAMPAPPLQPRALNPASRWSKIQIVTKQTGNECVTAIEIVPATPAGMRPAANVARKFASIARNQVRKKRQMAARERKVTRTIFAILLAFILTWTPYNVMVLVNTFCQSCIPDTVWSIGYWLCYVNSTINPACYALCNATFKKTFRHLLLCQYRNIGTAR
Chain of Voltage-gated potassium channel subunit beta-2 (Rattus norvegicus) (P62483 whole entry, looked up): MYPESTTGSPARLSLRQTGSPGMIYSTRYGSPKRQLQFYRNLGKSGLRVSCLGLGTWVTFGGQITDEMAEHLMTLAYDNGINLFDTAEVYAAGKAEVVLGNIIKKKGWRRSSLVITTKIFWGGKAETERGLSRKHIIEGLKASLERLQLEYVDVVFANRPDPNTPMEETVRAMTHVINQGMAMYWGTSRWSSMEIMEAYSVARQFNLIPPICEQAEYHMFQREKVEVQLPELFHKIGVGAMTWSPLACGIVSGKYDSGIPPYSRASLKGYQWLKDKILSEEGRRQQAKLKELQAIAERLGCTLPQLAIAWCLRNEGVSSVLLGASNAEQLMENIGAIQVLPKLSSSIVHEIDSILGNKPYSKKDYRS

Structure (SMILES) | cell count [1] | inhibition [1] | inhibition of aggregation [2] | nuclei count [2] [%] | inhibition [3] | nuclei count [3] [%] | fluorescence slope [4] | NADPH fluorescence slope [5] | fluorescence slope [6] | inhibition [7] | inhibition [8]
COc1ccccc1C(=O)N1CCNC(=O)C1CC(=O)Nc1ccc(Cl)cc1 (centres undefined) | 469 | 1.3% (inactive) | 9.7% (inactive) | 105 | -302% (inactive) | 123 | -0.565 (inactive) | -2.7e-05 (inactive) | 0.00504 (inactive) | 18.2% (inactive) | 28.3% (inactive)
CC(=O)Nc1ccc2nc(-c3cccnc3)[nH]c2c1 | 435 | -3.2% (inactive) | -1.8% (inactive) | 106 | -9.3% (inactive) | 116 | -0.571 (inactive) | 1.8e-05 (inactive) | 0.00606 (inactive) | -7.23% (inactive) | -16.4% (inactive)
COc1ccc(-c2noc(C3CCCN(C(=O)CCc4ccccc4)C3)n2)cc1 (centres undefined) | 383 | -3.5% (inactive) | 18.4% (inactive) | 101 | -83.2% (inactive) | 57.8 | -0.454 (inactive) | -5e-06 (inactive) | 0.00551 (inactive) | 12.3% (inactive) | 1.57% (inactive)
c1ccc(Cn2nnc3c(N4CCC5(CC4)OCCO5)ncnc32)cc1 | 382 | -1.3% (inactive) | 0.3% (inactive) | 103 | -346% (inactive) | 144 | -0.522 (inactive) | -5.2e-05 (inactive) | 0.00535 (inactive) | 3.41% (inactive) | 6.57% (inactive)
COc1oc(-c2ccccc2)nc1C(F)(F)F | 353 | 4.1% (inactive) | 0.7% (inactive) | 106 | -15.8% (inactive) | 116 | -0.473 (inactive) | -3.2e-05 (inactive) | 0.00537 (inactive) | 3.7% (inactive) | 12.2% (inactive)
COc1ccccc1N1CCN(C(=O)CCNS(=O)(=O)c2ccc3c(c2)CCC(=O)N3)CC1 | 556 | -18.8% (inactive) | -1.4% (inactive) | 123 | -31.1% (inactive) | 102 | -0.39 (inactive) | -1.7e-05 (inactive) | 0.00579 (inactive) | 5.92% (inactive) | 13.8% (inactive)
Cc1ccc(C)n1-c1ccc(N2CCOCC2)cc1 | 406 | 1% (inactive) | 14.3% (inactive) | 99.8 | -44.4% (inactive) | 111 | -0.345 (inactive) | -5.6e-05 (inactive) | 0.00513 (inactive) | 11.4% (inactive) | 8.15% (inactive)
Cc1ccccc1-c1nc(CN2CCC(C(=O)NCCCN3CCCC3)CC2)c(C)o1 | 223 | 0% (inactive) | -91.5% (inactive) | 101 | 25.4% (inactive) | 94.2 | -0.553 (inactive) | 7.2e-05 (inactive) | 0.00435 (inactive) | -136% (inactive) | 56.5% (active)
Cc1cc2oc(=O)cc(CN3CCCCC3)c2cc1C(C)C | 366 | -3.9% (inactive) | -20.2% (inactive) | 91.1 | 67.8% (active) | 56.9 | -0.56 (inactive) | -2.5e-05 (inactive) | 0.0051 (inactive) | 10.7% (inactive) | 40.9% (inactive)
COC(=O)c1ccccc1NC(=O)C1CCCCC1C(=O)O (centres undefined) | 266 | 2.8% (inactive) | 15.8% (inactive) | 98.8 | -39.2% (inactive) | 85.6 | -0.556 (inactive) | -2.1e-05 (inactive) | 0.00471 (inactive) | 12.8% (inactive) | 11.6% (inactive)
CCn1c(SCC(=O)Nc2ccc(C(C)=O)cc2)nc2ccccc21 | 227 | 14.4% (inactive) | -7.2% (inactive) | 101 | -2.2% (inactive) | 98.3 | -0.453 (inactive) | -0.000344 (inactive) | 0.00502 (inactive) | -13% (inactive) | -19.9% (inactive)
COc1ccc(CN2C(=O)c3cccnc3C2Nc2cc(Cl)ccc2OC)cc1 (centres undefined) | 482 | 3% (inactive) | 0.1% (inactive) | 105 | -26.9% (inactive) | 112 | -0.445 (inactive) | 0.00011 (inactive) | 0.00665 (inactive) | -6.43% (inactive) | -6.33% (inactive)
CC(=O)N1CCc2cc(S(=O)(=O)NCCC3=CCCCC3)ccc21 | 399 | 3.5% (inactive) | -11.2% (inactive) | 123 | -71.2% (inactive) | 141 | -0.425 (inactive) | 3.5e-05 (inactive) | 0.00546 (inactive) | 12.2% (inactive) | -2.52% (inactive)
O=C(CN1CCOCC1)Nc1cccc(C(=O)Nc2cccc(C(F)(F)F)c2)c1 | 199 | 4.3% (inactive) | 12.5% (inactive) | 90.7 | 1.6% (inactive) | 89.1 | -0.574 (inactive) | -6e-05 (inactive) | 0.0065 (inactive) | 7.38% (inactive) | -4.66% (inactive)
O=C(Cn1c(=O)[nH]c2ccsc2c1=O)N1CCN(c2ccc(F)cc2)CC1 | 654 | -29.9% (inactive) | -0.5% (inactive) | 106 | -34.1% (inactive) | 121 | -0.451 (inactive) | -3e-05 (inactive) | 0.00533 (inactive) | 15.1% (inactive) | 21.3% (inactive)
COc1ccc(OCCCC(=O)Nc2ccc3c(c2)OCCO3)cc1 | 467 | 10.1% (inactive) | -6.5% (inactive) | 104 | -237% (inactive) | 140 | -0.299 (inactive) | -2.2e-05 (inactive) | 0.00647 (inactive) | -5.01% (inactive) | -17.3% (inactive)
CCCC(=O)Nc1ccc(NC(=O)c2cccs2)cn1 | 425 | 6.7% (inactive) | 10.4% (inactive) | 106 | -445% (inactive) | 140 | -0.578 (inactive) | -3.4e-05 (inactive) | 0.00548 (inactive) | -12.8% (inactive) | -57.7% (inactive)
COc1cccc(CN(C(=O)c2cc3ccccc3oc2=O)C2CC2)c1 | 459 | -6.2% (inactive) | -16% (inactive) | 108 | -52.3% (inactive) | 137 | -0.51 (inactive) | -2.3e-05 (inactive) | 0.00464 (inactive) | -43.3% (inactive) | -136% (inactive)
COc1ccc(Br)cc1C(=O)Nc1nnn(C)n1 | 383 | 6.7% (inactive) | 5.6% (inactive) | 102 | 17% (inactive) | 106 | -0.51 (inactive) | 4.6e-05 (inactive) | 0.00661 (inactive) | -19.5% (inactive) | -34.7% (inactive)
